Measurements gathered from unrelated publications.
Protocols differ between the studies behind these lines.

`CC[C@H](C)Nc1ccnc(Nc2cccc(-c3cccnc3)c2)n1` gave a Papp of 2000 ×10⁻⁶ cm/s (PAMPA; 50 nM, 30 min).
`CCc1cc(C(=O)NC)c2nccc(N3CCc4c(cc(Cn5ccnc5)cc4-c4cn(C)nc4C(F)(F)F)C3=O)c2c1` gave an AUC(0-inf) of 37300 ng·h/mL (male Sprague-Dawley rat, plasma; oral, 100 mg/kg, single dose).
For `CCn1ncc2c(N3CCC(c4ccccn4)C3)nc(-c3ccccn3)nc21` (stereo not drawn), the Papp was 30.2 ×10⁻⁶ cm/s (PAMPA; 10 µM, 3 h, pH 7.4).
For `CCNc1ccnc(Nc2cccc(-c3cccnc3)c2)n1`, the Papp was 2200 ×10⁻⁶ cm/s (PAMPA; 50 nM, 30 min).
`C=CC(=O)N1CC2CC(n3nc(-c4ccc(C(=O)Nc5ccccn5)cc4)c4c(N)ncnc43)CC2C1` (stereo not drawn) has an AUC(0-t) of 2730 ng·h/mL (male Wistar rat, plasma; oral, 10 mg/kg).
`N#CC1CCCN(c2nc(-c3ccccn3)nc3ccccc23)C1` (stereo not drawn) gave a Papp of 22.4 ×10⁻⁶ cm/s (PAMPA; 10 µM, 3 h, pH 7.4).
With `CCOC(=O)[C@@]12C[C@@H]1[C@@H](n1ccc3c(NC)nc(C#Cc4ccc(Cl)s4)nc31)[C@H](O)[C@@H]2O` the AUC(0-t) was 27.6 ng·h/mL (male Sprague-Dawley rat, plasma; intravenous, 0.5 mg/kg).
With `Cc1cn2nc(-c3cc(=O)n4cc(N5CCNC6(CC6)C5)ccc4n3)cc(C)c2n1` the fraction unbound was 0.15 (cynomolgus monkey, plasma).
With `c1ccc(C2CCN(c3nc(-c4ccn[nH]4)nc4ccccc34)C2)nc1` (stereo not drawn) the Papp was 41.5 ×10⁻⁶ cm/s (PAMPA; 10 µM, 3 h, pH 7.4).
